The values below come from ChEMBL document CHEMBL4725234, “Structure-activity relationship analyses of fusidic acid derivatives highlight crucial role of the C-21 carboxylic acid moiety to its anti-mycobacterial activity” (Bioorg Med Chem, 2020).

Assay [1] concerns Mycobacterium tuberculosis. As to the kind of experiment: Antimycobacterial activity against Mycobacterium tuberculosis H37Rv. In kind it is functional. A digest of the protocol:
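Drug-sensitive M. tuberculosis H37Rv grown in a glycerol-containing medium; MIC99 is the minimum concentration that inhibits growth of 99% of the bacterial population.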

Another assay has as its system CHO-K1. As to the kind of experiment: Cytotoxicity against CHOK1 cells assessed as reduction in cell viability. Format: cell-based. The settings on record: Cricetulus griseus.

In brackets after ≈: the same amount, converted by molar mass.

What is called MIC99 is the lowest concentration that inhibits either 99% of growth or 99% of the strains tested, depending on the study. By IC50 is commonly meant the midpoint of a concentration-inhibition curve.

In assay [1], `CC(=O)O[C@H]1C[C@@]2(C)[C@@H](C[C@@H](O)[C@H]3[C@@]4(C)CC[C@@H](O)[C@@H](C)[C@@H]4CC[C@@]32C)/C1=C(\CCC=C(C)C)C(=O)NC#N` came in with an MIC99 of 40 µM (≈ 21.6 µg/mL). Moreover, the IC50 with CHO-K1 is above 185000 nM.

Molecule `CC(=O)O[C@H]1C[C@@]2(C)[C@@H](C[C@@H](O)[C@H]3[C@@]4(C)CCC(=O)[C@@H](C)[C@@H]4CC[C@@]32C)/C1=C(\CCC=C(C)C)C(=O)NNS(C)(=O)=O` displayed an MIC99 in assay [1] of 62.5 µM (≈ 37.9 µg/mL).

Molecule `CCCCCCCCCC(=O)O[C@@H]1CC[C@@]2(C)[C@@H](CC[C@@]3(C)[C@H]2[C@H](O)C[C@H]2/C(=C(\CCC=C(C)C)C(=O)O)[C@@H](OC(C)=O)C[C@@]23C)[C@@H]1C` had an MIC99 in assay [1] above 125 µM.

In the case of `COc1ccc(S(=O)(=O)NC(=O)/C(CCC=C(C)C)=C2\[C@@H](OC(C)=O)C[C@@]3(C)[C@H]2C[C@@H](O)[C@H]2[C@@]4(C)CC[C@@H](O)[C@@H](C)[C@@H]4CC[C@@]23C)cc1`, the MIC99 in assay [1] worked out at 31.3 µM (≈ 21.5 µg/mL).

`CO/N=C1\CC[C@@]2(C)[C@@H](CC[C@@]3(C)[C@H]2[C@H](O)C[C@H]2/C(=C(\CCC=C(C)C)C(=O)O)[C@@H](OC(C)=O)C[C@@]23C)[C@@H]1C` gave an MIC99 in assay [1] of 20 µM (≈ 10.9 µg/mL).

In turn, `CC(=O)O[C@H]1C[C@@]2(C)[C@@H](C[C@@H](O)[C@H]3[C@@]4(C)CC[C@@H](OC(=O)c5ccc([N+](=O)[O-])cc5)[C@@H](C)[C@@H]4CC[C@@]32C)/C1=C(\CCC=C(C)C)C(=O)O` registered an MIC99 in assay [1] above 125 µM.

For the molecule `CC(=O)O[C@H]1C[C@@]2(C)[C@@H](C[C@@H](O)[C@H]3[C@@]4(C)CC[C@@H](OC(=O)c5ccc(C(F)(F)F)cc5)[C@@H](C)[C@@H]4CC[C@@]32C)/C1=C(\CCC=C(C)C)C(=O)O`, the MIC99 in assay [1] is above 125 µM.

The molecule `CCC(=O)O[C@@H]1CC[C@@]2(C)[C@@H](CC[C@@]3(C)[C@H]2[C@H](O)C[C@H]2/C(=C(\CCC=C(C)C)C(=O)NN)[C@@H](OC(C)=O)C[C@@]23C)[C@@H]1C` yielded an MIC99 in assay [1] of 15.6 µM (≈ 9.15 µg/mL).

In the case of `CC(=O)O[C@H]1C[C@@]2(C)[C@@H](C[C@@H](O)[C@H]3[C@@]4(C)CC[C@@H](O)[C@@H](C)[C@@H]4CC[C@@]32C)/C1=C(\CCC=C(C)C)C(=O)N1CCC(O)CC1`, in assay [1], the MIC99 was 40 µM (≈ 24 µg/mL).

Molecule `CO[C@H]1/C=C/O[C@@]2(C)Oc3c(C)c(O)c4c(O)c(c(/C=N/N5CCN(C)CC5)c(O)c4c3C2=O)NC(=O)/C(C)=C\C=C\[C@H](C)[C@H](O)[C@@H](C)[C@@H](O)[C@@H](C)[C@H](OC(C)=O)[C@@H]1C` [RIFAMPIN] had an MIC99 in assay [1] of 0.005 µM (≈ 0.00411 µg/mL).

`CC(=O)O[C@H]1C[C@@]2(C)[C@@H](C[C@@H](O)[C@H]3[C@@]4(C)CC[C@@H](O)[C@@H](C)[C@@H]4CC[C@@]32C)/C1=C(\CCC=O)C(=O)O` registered an MIC99 in assay [1] of 40 µM (≈ 19.6 µg/mL).

In assay [1], `CC(=O)O[C@H]1C[C@@]2(C)[C@@H](C[C@@H](O)[C@H]3[C@@]4(C)CC[C@@H](O)[C@@H](C)[C@@H]4CC[C@@]32C)C1=O` had an MIC99 above 125 µM.

Regarding `CC(=O)O[C@H]1C[C@@]2(C)[C@@H](C[C@@H](O)[C@H]3[C@@]4(C)CC[C@@H](O)[C@@H](C)[C@@H]4CC[C@@]32C)/C1=C(\CCC=C(C)C)C(=O)N/N=C/c1cccnc1`, the MIC99 in assay [1] stood at 20 µM (≈ 12.4 µg/mL).

`CC(=O)O[C@H]1C[C@@]2(C)[C@@H](C[C@@H](O)[C@H]3[C@@]4(C)CC[C@@H](OC(=O)c5ccc(Br)cc5)[C@@H](C)[C@@H]4CC[C@@]32C)/C1=C(\CCC=C(C)C)C(=O)O` gave an MIC99 in assay [1] above 125 µM.

As for `CC[C@H]1CN2CCc3cc(OC)c(OC)cc3[C@@H]2C[C@@H]1C[C@H]1NCCc2cc(OC)c(OC)cc21` [EMETINE], the 50% inhibitory concentration (IC50) in the assay with CHO-K1 amounted to 400 nM.

For the molecule `CCCCC(=O)O[C@@H]1CC[C@@]2(C)[C@@H](CC[C@@]3(C)[C@H]2[C@H](O)C[C@H]2/C(=C(\CCC=C(C)C)C(=O)NNS(C)(=O)=O)[C@@H](OC(C)=O)C[C@@]23C)[C@@H]1C`, the MIC99 in assay [1] was found to be 62.5 µM (≈ 43.3 µg/mL).

The molecule `CC(=O)O[C@H]1C[C@@]2(C)[C@@H](C[C@@H](O)[C@H]3[C@@]4(C)CC[C@@H](O)[C@@H](C)[C@@H]4CC[C@@]32C)/C1=C(\CCC=C(C)C)C(=O)NCCN1CCOCC1` returned an MIC99 in assay [1] above 125 µM.

The molecule `CC(=O)O[C@H]1C[C@@]2(C)[C@@H](C[C@@H](O)[C@H]3[C@@]4(C)CC[C@@H](O)[C@@H](C)[C@@H]4CC[C@@]32C)/C1=C(\CCC=C(C)C)C(=O)NS(=O)(=O)c1ccc(C#N)cc1` displayed an MIC99 in assay [1] of 125 µM (≈ 85.1 µg/mL).

`CC(=O)O[C@H]1C[C@@]2(C)[C@@H](C[C@@H](O)[C@H]3[C@@]4(C)CC[C@@H](OC(=O)c5ccc(S(C)(=O)=O)cc5)[C@@H](C)[C@@H]4CC[C@@]32C)/C1=C(\CCC=C(C)C)C(=O)O` displayed an MIC99 in assay [1] of 31.3 µM (≈ 21.9 µg/mL).

As for `CC(=O)O[C@H]1C[C@@]2(C)[C@@H](C[C@@H](OC(C)=O)[C@H]3[C@@]4(C)CC[C@@H](OC(C)=O)[C@@H](C)[C@@H]4CC[C@@]32C)/C1=C(\CCC=C(C)C)C(=O)O`, the MIC99 in assay [1] is 52.5 µM (≈ 31.5 µg/mL).

As to `CCC(=O)O[C@@H]1CC[C@@]2(C)[C@@H](CC[C@@]3(C)[C@H]2[C@H](O)C[C@H]2/C(=C(\CCC=C(C)C)C(=O)NNS(C)(=O)=O)[C@@H](OC(C)=O)C[C@@]23C)[C@@H]1C`, the MIC99 in assay [1] was 7.81 µM (≈ 5.19 µg/mL).

`CC(=O)O[C@H]1C[C@@]2(C)[C@@H](C[C@@H](O)[C@H]3[C@@]4(C)CC[C@@H](O)[C@@H](C)[C@@H]4CC[C@@]32C)/C1=C(\CCC=C(C)C)C(=O)N1CC(O)C1` displayed an MIC99 in assay [1] of 40 µM (≈ 22.9 µg/mL).

On to `CC(=O)O[C@H]1C[C@@]2(C)[C@@H](C[C@@H](O)[C@H]3[C@@]4(C)CC[C@@H](OC(=O)c5ccncc5)[C@@H](C)[C@@H]4CC[C@@]32C)/C1=C(\CCC=C(C)C)C(=O)O`, for which, in assay [1], the MIC99 stood at 31.3 µM (≈ 19.5 µg/mL).

With `CC(=O)O[C@H]1C[C@@]2(C)[C@@H](C[C@@H](O)[C@H]3[C@@]4(C)CC[C@@H](OC(=O)c5ccc(C)cc5)[C@@H](C)[C@@H]4CC[C@@]32C)/C1=C(\CCC=C(C)C)C(=O)O`, the MIC99 in assay [1] was determined as 31.3 µM (≈ 19.9 µg/mL).

Take `CC(=O)O[C@H]1C[C@@]2(C)[C@@H](C[C@@H](O)[C@H]3[C@@]4(C)CC/C(=N\OCc5ccccc5)[C@@H](C)[C@@H]4CC[C@@]32C)/C1=C(\CCC=C(C)C)C(=O)O`: the MIC99 in assay [1] was determined as 40 µM (≈ 24.8 µg/mL).

Take `CC(=O)O[C@H]1C[C@@]2(C)[C@@H](C[C@@H](O)[C@H]3[C@@]4(C)CC[C@@H](OC(=O)c5ccc(F)cc5)[C@@H](C)[C@@H]4CC[C@@]32C)/C1=C(\CCC=C(C)C)C(=O)O`: in assay [1], the MIC99 was above 125 µM.

For `CC(=O)O[C@H]1C[C@@]2(C)[C@@H](C[C@@H](O)[C@H]3[C@@]4(C)CC[C@@H](O)[C@@H](C)[C@@H]4CC[C@@]32C)/C1=C(\CCC=C(C)C)C(=O)N/N=C/c1ccncc1`, the MIC99 in assay [1] stood at 20 µM (≈ 12.4 µg/mL).

Take `CC(=O)O[C@H]1C[C@@]2(C)[C@@H](CC(=O)[C@H]3[C@@]4(C)CCC(=O)[C@@H](C)[C@@H]4CC[C@@]32C)/C1=C(\CCC=C(C)C)C(=O)O`: the MIC99 in assay [1] worked out at 11.9 µM (≈ 6.1 µg/mL).

For the molecule `CCCCC(=O)O[C@@H]1CC[C@@]2(C)[C@@H](CC[C@@]3(C)[C@H]2[C@H](O)C[C@H]2/C(=C(\CCC=C(C)C)C(=O)NN)[C@@H](OC(C)=O)C[C@@]23C)[C@@H]1C`, the MIC99 in assay [1] came to 62.5 µM (≈ 38.4 µg/mL).

The molecule `CC(=O)O[C@H]1C[C@@]2(C)[C@@H](C[C@@H](O)[C@H]3[C@@]4(C)CC[C@@H](O)[C@@H](C)[C@@H]4CC[C@@]32C)/C1=C(\CCC=C(C)C)C(=O)NCCO` yielded an MIC99 in assay [1] above 125 µM.
